Test results reported in ChEMBL document CHEMBL3352088, “Novel derivatives of usnic acid effectively inhibiting reproduction of influenza A virus” (Bioorg Med Chem, 2014).

Assay: Antiviral activity against rimantidine, amantidine-resistant Influenza A virus (A/California/07/09(H1N1)) pdm09 infected in MDCK cells assessed as inhibition of viral replication after 1 hrs by hemagglutination assay
Format: functional, Influenza A virus (A/California/07/2009(H1N1))
Settings: read-out: ED50 (the source's name)
Outline: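 MDCK cells were pre-incubated 1 h at 37°C with serial twofold compound dilutions in MEM containing 2 mM arginine, 2 mM glutamine and 2 microgram/mL trypsin, then infected and cultured 48 h at 36°C. Supernatant was mixed with 1% chicken erythrocytes for 1 h at room temperature to read hemagglutination titer. ED50 is the concentration that halves virus production versus untreated cells.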

In order of rising EC50:
1. CC(=O)C1=C(O)C=C2Oc3c(C(=O)CSc4nc5ccccc5o4)c(O)c(C)c(O)c3[C@@]2(C)C1=O  2 µM
2. CC(=O)C1=C(O)C=C2Oc3c(C(=O)CSCc4ccc(C)cc4)c(O)c(C)c(O)c3[C@@]2(C)C1=O  2.1 µM
3. CC(=O)C1=C(O)C=C2Oc3c(C(=O)CSCc4ccccc4)c(O)c(C)c(O)c3[C@@]2(C)C1=O  2.1 µM
4. CC(=O)c1c(O)c(C)c(O)c2c1OC1=Cc3c(c(C)nn3-c3ccccc3)[C@@H](O)[C@@]12C  2.4 µM
5. CSCC[C@H](N/C(C)=C1\C(=O)C=C2Oc3c(C(C)=O)c(O)c(C)c(O)c3[C@@]2(C)C1=O)C(=O)O  4.2 µM
6. CC(=O)C1=C(O)C=C2Oc3c4c(c(C)c(O)c3[C@@]2(C)C1=O)O/C(=C\c1ccc(Br)cc1)C4=O  4.7 µM
7. COc1ccccc1/C=C1\Oc2c(C)c(O)c3c(c2C1=O)OC1=CC(O)=C(C(C)=O)C(=O)[C@@]13C  4.8 µM
8. COc1c(C)c(O)c(C(=O)/C=C/c2ccccc2)c2c1[C@]1(C)C(=Cc3c(c(C)nn3-c3ccccc3)CC13CO3)O2 (single isomer, unassigned; (+))  5.5 µM
9. CC(=O)c1c(O)c(C)c(O)c2c1OC1=CC(=O)/C(=C(/C)N[C@@H](CC(C)C)C(=O)O)C(=O)[C@@]12C  6.6 µM
10. CC(=O)c1c(O)c(C)c(O)c2c1OC1=CC(=O)/C(=C(/C)N[C@H](CC(=O)O)CC(C)C)C(=O)[C@]12C  6.6 µM
11. CC(=O)C1=C(O)C=C2Oc3c4c(c(C)c(O)c3[C@@]2(C)C1=O)O/C(=C\c1cccnc1)C4=O  7 µM
12. CC(=O)c1c(O)c(C)c(O)c2c1OC1=CC(=O)/C(=C(/C)NCCC(=O)O)C(=O)[C@@]12C  7.2 µM
13. CC(=O)C1=C(O)C=C2Oc3c(C(C)=O)c(OC(F)(Cl)C(F)F)c(C)c(O)c3[C@@]2(C)C1=O (stereo not given in full)  7.2 µM
14. CC(=O)C1=C(O)C=C2Oc3c4c(c(C)c(O)c3[C@@]2(C)C1=O)O/C(=C\c1ccncc1)C4=O  7.7 µM
15. CC(=O)C1=C(O)C=C2Oc3c(C(C)=O)c(OC(=O)c4ccccc4Br)c(C)c(OC(=O)c4ccccc4Br)c3[C@@]2(C)C1=O  7.8 µM
16. CC(=O)C1=C(O)C[C@H]2Oc3c(C(C)=O)c(O)c(C)c(O)c3[C@@]2(C)C1=O  8.1 µM
17. COc1cc(/C=C/C(=O)c2c(O)c(C)c(OC)c3c2OC2=Cc4c(c(C)nn4-c4ccccc4)[C@@H](O)[C@@]23C)cc(OC)c1OC  8.2 µM
18. COc1cccc(/C=C/C(=O)c2c(O)c(C)c(OC)c3c2OC2=Cc4c(c(C)nn4-c4ccccc4)C(=O)[C@@]23C)c1OC  8.7 µM
19. CC(=O)C1=C(O)C=C2O[C@]34O[C@@]3(C(C)=O)C(=O)C(C)=C(O)[C@]4(O)[C@@]2(C)C1=O  10.6 µM
20. CC(=O)c1c(O)c(C)c(O)c2c1OC1=CC(=O)/C(=C(/C)NCC(=O)O)C(=O)[C@]12C  10.7 µM
21. CC(=O)c1c(O)c(C)c(O)c2c1OC1=CC(=O)/C(=C(/C)NCC(=O)O)C(=O)[C@@]12C  11.2 µM
22. CC(=O)c1c(O)c(C)c(O)c2c1OC1=Cc3c(c(C)nn3-c3ccccc3)[C@H](O)[C@]12C  12 µM
23. CC(=O)C1=C(O)C=C2Oc3c(C(C)=O)c(O)c(C)c(O)c3[C@]2(C)C1=O [(-)-USNIC ACID]  13.1 µM
24. CC(=O)[C@@]12O[C@@]13OC1=Cc4c(c(C)nn4-c4ccccc4)C(=O)[C@]1(C)[C@@]3(O)C(O)=C(C)C2=O  13.4 µM
25. CC(=O)c1c(O)c(C)c(O)c2c1OC1=CC(=O)/C(=C(/C)NCCC(=O)O)C(=O)[C@]12C  14.5 µM
26. COc1c(C)c(O)c2c(c1C(=O)CSC1=NCCS1)OC1=CC(O)=C(C(C)=O)C(=O)[C@@]12C  14.7 µM
27. COc1c(C)c(O)c2c(c1C(=O)CSc1nc3ccccc3o1)OC1=CC(O)=C(C(C)=O)C(=O)[C@]12C  23.7 µM
28. COc1ccc2[nH]c(SCC(=O)c3c(OC)c(C)c(O)c4c3OC3=CC(O)=C(C(C)=O)C(=O)[C@@]34C)nc2c1  24.3 µM
29. COc1ccc(/C=C/C(=O)c2c(O)c(C)c(OC)c3c2OC2=Cc4c(c(C)nn4-c4ccccc4)[C@@H](O)[C@@]23C)c(OC)c1  25.9 µM
30. COc1ccc(OC)c(/C=C/C(=O)c2c(O)c(C)c(OC)c3c2OC2=Cc4c(c(C)nn4-c4ccccc4)[C@@H](O)[C@@]23C)c1  25.9 µM
31. CC(=O)c1c(O)c(C)c(O)c2c1OC1=CC(=O)/C(=C(/C)NCCCC(=O)O)C(=O)[C@]12C  28 µM
32. CC(=O)C1=C(O)C=C2O[C@@]34O[C@]3(C(C)=O)C(=O)C(C)=C(O)[C@@]4(O)[C@]2(C)C1=O  28.7 µM
33. CC(=O)C1=C(O)C=C2Oc3c(C(=O)CSc4nc5ccccc5s4)c(O)c(C)c(O)c3[C@@]2(C)C1=O  29.5 µM
34. COc1c(C)c(O)c(C(=O)/C=C/c2ccccc2)c2c1[C@]1(C)C(=Cc3c(c(C)nn3-c3ccccc3)[C@H]1O)O2  32.7 µM
35. COc1ccc(/C=C/C(=O)c2c(O)c(C)c(OC)c3c2OC2=Cc4c(c(C)nn4-c4ccccc4)[C@@H](O)[C@@]23C)c(OC)c1OC  32.8 µM
36. COc1ccc(/C=C/C(=O)c2c(O)c(C)c(OC)c3c2OC2=Cc4c(c(C)nn4-c4ccccc4)[C@@H](O)[C@@]23C)cc1OC  34.5 µM
37. CC(=O)c1c(O)c(C)c(O)c2c1OC1=CC(=O)/C(=C(/C)NCCCC(=O)O)C(=O)[C@@]12C  35 µM
38. COc1cccc(/C=C/C(=O)c2c(O)c(C)c(OC)c3c2OC2=Cc4c(c(C)nn4-c4ccccc4)[C@@H](O)[C@@]23C)c1OC  50.7 µM
39. CC(=O)C1=C(O)C=C2Oc3c(C(C)=O)c(O)c(C)c(O)c3[C@@]2(C)C1=O [(+)-USNIC ACID]  51.7 µM
40. COc1c(C)c(O)c(C(=O)/C=C/c2ccc(SC)cc2)c2c1[C@]1(C)C(=Cc3c(c(C)nn3-c3ccccc3)[C@H]1O)O2  53 µM
41. COc1c(C)c(O)c(C(=O)/C=C/c2ccc(Cl)cc2)c2c1[C@]1(C)C(=Cc3c(c(C)nn3-c3ccccc3)[C@H]1O)O2  55.1 µM
42. CC(=O)c1c(O)c(C)c(O)c2c1OC1=Cc3c(c(C)nn3-c3ccccc3)C(=O)[C@]12C  56.3 µM
43. CC(=O)C1=C(O)C=C2Oc3c(C(=O)CSCc4ncccc4C(=O)O)c(O)c(C)c(O)c3[C@@]2(C)C1=O  56.3 µM
44. COc1c(C)c(O)c(C(=O)/C=C/c2ccccc2)c2c1[C@@]1(C)C(=Cc3c(c(C)nn3-c3ccccc3)[C@@H]1O)O2  60.6 µM
45. CC(=O)C1=C(O)C=C2Oc3c4c(c(C)c(O)c3[C@]2(C)C1=O)OCC4=O  64.3 µM
46. CC(=O)C1=C(O)C=C2Oc3c4c(c(C)c(O)c3[C@@]2(C)C1=O)OCC4=O  64.3 µM
47. COc1ccccc1/C=C/C(=O)c1c(O)c(C)c(OC)c2c1OC1=Cc3c(c(C)nn3-c3ccccc3)[C@H](O)[C@]12C  64.9 µM
48. CC(=O)c1c(O)c(C)c(O)c2c1OC1=Cc3c(c(C)nn3-c3cccc(C(F)(F)F)c3)C(=O)[C@@]12C  68.4 µM
49. CC(=O)c1c(O)c(C)c(O)c2c1OC1=Cc3c(c(C)nn3-c3ccccc3)C(=O)[C@@]12C  69.5 µM
50. COc1cccc(/C=C/C(=O)c2c(O)c(C)c(OC)c3c2OC2=Cc4c(c(C)nn4-c4ccccc4)[C@H](O)[C@]23C)c1OC  76.4 µM
51. COc1c(C)c(O)c(C(=O)/C=C/c2ccc(Cl)cc2)c2c1[C@@]1(C)C(=Cc3c(c(C)nn3-c3ccccc3)[C@@H]1O)O2  79.4 µM
52. COc1ccccc1/C=C/C(=O)c1c(O)c(C)c(OC)c2c1OC1=Cc3c(c(C)nn3-c3ccccc3)[C@@H](O)[C@@]12C  82.7 µM
53. COc1ccc(-c2cc(-c3c(O)c(C)c(OC)c4c3OC3=Cc5c(c(C)nn5-c5ccccc5)[C@@H](O)[C@@]34C)n[nH]2)cc1  102 µM
54. COc1c(C)c(O)c2c(c1C(=O)CSCCC(=O)O)OC1=CC(O)=C(C(C)=O)C(=O)[C@@]12C  161 µM
55. COc1c(C)c(O)c(C(C)=O)c2c1[C@]1(C)C(=Cc3c(c(C)nn3-c3ccccc3)CC13CO3)O2 (single isomer, unassigned; (+))  262 µM
